ChEMBL document CHEMBL1132985, “Design and SAR of novel potassium channel openers targeted for urge urinary incontinence. 2. Selective and potent benzylamino cyclobutenediones” (J Med Chem, 2000)

Assays:
Format in all cases: functional
Rattus norvegicus [1] = species on record: Rattus norvegicus; test: In vitro inhibitory concentration that relaxed KCL induced contraction in rat detrusor strip by 50%
Rattus norvegicus [2] = test: Compound was evaluated in vivo for the effective dose that cause a 50% reduction in frequency of spontaneous bladder contraction in the rat hypertrophied model after oral administration
Procedure, shortened: (§1)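 Female Sprague-Dawley rats (190-210 g) given partial proximal urethral ligation (4-0 silk over 1 mm rod) under isoflurane; bladder catheter, cystometry in metabolic cages after overnight saline perfusion (2 mL/h), saline infusion 20 mL/h. Oral dosing in PEG-200 2 h after first cystometry, repeat ~1 h post-dose; % change in contraction frequency from pre-drug; ED50 from dose-response.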

Rattus norvegicus [3] = test: The percent change in BP was determined after oral administration of a dose of 10 mg/kg in rat hypertrophied model
Rattus norvegicus [4] = test: The percent change in the frequency of spontaneous bladder contractions after oral administration of a dose of 3 mg/kg in rat hypertrophic bladder model; procedure, shortened: as §1
Rattus norvegicus [5] = test: Compound was evaluated in vivo for the effective dose that cause a 20% drop in MAP normotensive rat after oral administration
[6] = Selectivity ratio of MAP ED20/bladder ED50
Procedure, shortened: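 Ratio of oral MAP ED20 in normotensive rats to oral ED50 for 50% fall in spontaneous bladder contraction frequency in rat hypertrophied unstable-bladder model.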

SMILES | IC50 (Rattus norvegicus [1]) | other results
CN(C)c1c(NCc2ccc(C#N)cc2)c(=O)c1=O | > 30 µM | 
CCCC(=O)N(Cc1c(C)cc(Cl)cc1Cl)c1c(NC(C)(C)CC)c(=O)c1=O |  | ED50 (Rattus norvegicus [2]): 3.9 mg/kg
CCC(C)(C)/N=c1\c(O)c(O)\c1=N/Cc1c(C)cc(C)cc1Cl | 0.2 µM | 
Cc1cc(Br)cc(C)c1C/N=c1\c(O)c(O)\c1=N/C(C)(C)C | 0.29 µM | 
Cc1cc(Cl)cc(Cl)c1C/N=c1\c(O)c(O)\c1=N/C(C)C(C)(C)C (stereo not drawn) | 9.8 µM | 
Cc1cc(C#N)cc(Cl)c1C/N=c1\c(O)c(O)\c1=N/C(C)C(C)(C)C (stereo not drawn) | 1.9 µM | 
CCc1cc(C#N)ccc1C/N=c1\c(O)c(O)\c1=N/C(C)(C)CC | 0.11 µM | 
CCC(C)(C)/N=c1\c(O)c(O)\c1=N/Cc1c(C)cccc1C | 0.83 µM | 
CCc1cc(C#N)ccc1Nc1c(N[C@H](C)C(C)(C)C)c(=O)c1=O |  | ED20 (Rattus norvegicus [5]): 2.3 mg/kg; ED50 (Rattus norvegicus [2]): 0.13 mg/kg; Ratio [6]: 17.7
CC1(C)Oc2ccc(OC(F)(F)F)cc2[C@@H](N2Cc3ccccc3C2=O)[C@@H]1O [CELIKALIM] |  | ED20 (Rattus norvegicus [5]): 0.2 mg/kg; ED50 (Rattus norvegicus [2]): 0.3 mg/kg; Ratio [6]: 0.7
CCC(C)(C)/N=c1\c(O)c(O)\c1=N/Cc1c(C)cc(Br)cc1C | 1.2 µM | 
CCC(C)(C)/N=c1\c(O)c(O)\c1=N/Cc1ccc(C#N)c(Cl)c1 | 0.26 µM | 
CCC(C)(C)/N=c1\c(O)c(O)\c1=N/Cc1c(C)cc(C)cc1C | 0.31 µM | 
CCC(C)(C)/N=c1\c(O)c(O)\c1=N/Cc1ccc(C)cc1C | 0.53 µM | 
CCCC(=O)N(Cc1ccc(C#N)cc1)c1c(NC(C)C(C)(C)C)c(=O)c1=O (stereo not drawn) | 12.2 µM | ED50 (Rattus norvegicus [2]): 8 mg/kg
CN(c1c(NCc2ccc(C#N)cc2)c(=O)c1=O)C(C)(C)C | 18.3 µM | 
CCC(C)(C)Nc1c(NCc2c(C)cc(Cl)cc2Cl)c(=O)c1=O | 0.1 µM | ED20 (Rattus norvegicus [5]): 100 mg/kg; ED50 (Rattus norvegicus [2]): 0.6 mg/kg; Change (Rattus norvegicus [3]): -7%; Change (Rattus norvegicus [4]): -82%; Ratio [6]: 166
CCCC/N=c1\c(O)c(O)\c1=N/Cc1ccc(C#N)cc1 | > 30 µM | 
CCC(C)(C)/N=c1\c(O)c(O)\c1=N/Cc1c(C)cccc1Cl | 4.4 µM | 
CCC(C)(C)/N=c1\c(O)c(O)\c1=N/Cc1ccc(Cl)cc1Cl | 0.21 µM | 

SMILES | IC50 (Rattus norvegicus [1]) | other results
CCC/N=c1\c(O)c(O)\c1=N/Cc1ccc(C#N)cc1 | 21.9 µM | 
C[C@](O)(C(=O)Nc1ccc(C(=O)c2ccccc2)cc1)C(F)(F)F [ZD-6169] |  | ED50 (Rattus norvegicus [2]): 2.4 mg/kg; Ratio [6]: 2.9
N#Cc1ccc(CNc2c(NC3CCCC3)c(=O)c2=O)cc1 | 9.4 µM | 
CCC(C)(C)/N=c1\c(O)c(O)\c1=N/Cc1c(Cl)cccc1Cl | 0.28 µM | 
Cc1cc(Cl)cc(Cl)c1C/N=c1\c(O)c(O)\c1=N/C(C)(C)C | 0.22 µM | 
CC(C)(C)/N=c1\c(O)c(O)\c1=N/Cc1ccc(C#N)c(Cl)c1 | 1.1 µM | 
CCC(CC)/N=c1\c(O)c(O)\c1=N/Cc1ccc(C#N)cc1 | 1.3 µM | 
N#Cc1ccc(CNc2c(NCC(F)(F)C(F)(F)F)c(=O)c2=O)cc1 | 14.4 µM | 
CCC(C)(C)/N=c1\c(O)c(O)\c1=N/Cc1cc(C)cc(C)c1 | > 30 µM | 
CCC(C)(C)/N=c1\c(O)c(O)\c1=N/Cc1ccc(C#N)cc1Cl | 0.13 µM | 
CCc1cc(C#N)ccc1C/N=c1\c(O)c(O)\c1=N/[C@H](C)C(C)(C)C | 2 µM | 
CC(/N=c1\c(O)c(O)\c1=N/[C@H](C)C(C)(C)C)c1ccc(C#N)cc1 (stereo partly drawn) | 6.5 µM | 
CC(/N=c1/c(NC(=O)c2ccc(C#N)cc2)c(O)c1=O)C(C)(C)C (stereo not drawn) | 11.5 µM | 
N#Cc1ccc(CNc2c(N)c(=O)c2=O)cc1 | > 30 µM | 
CC(/N=c1\c(O)c(O)\c1=N/Cc1ccc(Cl)cc1Cl)C(C)(C)C (stereo not drawn) | 0.34 µM | 
CC(/N=c1\c(O)c(O)\c1=N/CCc1ccc(C#N)cc1)C(C)(C)C (stereo not drawn) | > 30 µM | 
CC(/N=c1\c(O)c(O)\c1=N/Cc1ccc(C#N)cc1Cl)C(C)(C)C (stereo not drawn) | 0.18 µM | 
N#Cc1ccc(CNc2c(NCc3ccc(C#N)cc3)c(=O)c2=O)cc1 | > 30 µM | 
CCC(C)(C)/N=c1\c(O)c(O)\c1=N/Cc1c(C)cc(C#N)cc1Cl | 0.16 µM | 

Continued, in another order:

IC50 (Rattus norvegicus [1]) | SMILES | other results
1.3 µM | CC(C)(C)/N=c1\c(O)c(O)\c1=N/Cc1ccc(Cl)cc1Cl | 
3 µM | CC(C)(C)/N=c1\c(O)c(O)\c1=N/Cc1ccncc1 | 
1.5 µM | CCC(C)(C)/N=c1\c(O)c(O)\c1=N/Cc1ccc(F)cc1Cl | 
1.1 µM | CCC(C)(C)/N=c1\c(O)c(O)\c1=N/Cc1ccc(C#N)cc1 | 
0.75 µM | CCC(C)(C)/N=c1\c(O)c(O)\c1=N/Cc1cc(F)cc(F)c1 | 
2.1 µM | CC(C)(C)/N=c1\c(O)c(O)\c1=N/Cc1ccc(F)cc1F | 
2.4 µM | CC(C)(C)/N=c1\c(O)c(O)\c1=N/Cc1cccc(F)c1 | 
5.6 µM | CCC(C)(C)/N=c1\c(O)c(O)\c1=N/Cc1ccc(SC)cc1 | 
0.27 µM | C[C@@H](/N=c1\c(O)c(O)\c1=N/Cc1ccc(C#N)cc1)C(C)(C)C | Change (Rattus norvegicus [3]): 7%; Change (Rattus norvegicus [4]): -69%
2.1 µM | CC(C)(C)/N=c1\c(O)c(O)\c1=N/Cc1ccccc1F | 
7.5 µM | CC(C)(C)/N=c1\c(O)c(O)\c1=N/Cc1c(F)cccc1F | 
0.22 µM | CCC(C)(C)/N=c1\c(O)c(O)\c1=N/Cc1ccc(F)cc1F | 
4.8 µM | COc1ccc(C/N=c2\c(O)c(O)\c2=N/C(C)(C)C)cc1 | 
14 µM | CC(C)/N=c1\c(O)c(O)\c1=N/Cc1ccc(C#N)cc1 | 
0.36 µM | CCC(C)(C)/N=c1\c(O)c(O)\c1=N/Cc1ccc(F)cc1 | 
1.4 µM | CC(C)(C)/N=c1\c(O)c(O)\c1=N/Cc1ccc(F)cc1Cl | 
0.63 µM | Cc1ccc(C/N=c2\c(O)c(O)\c2=N/C(C)(C)C)c(C)c1 | 
10.2 µM | CC(C)C/N=c1\c(O)c(O)\c1=N/Cc1ccc(C#N)cc1 | 
21.3 µM | CC(C)(CO)/N=c1\c(O)c(O)\c1=N/Cc1ccc(C#N)cc1 | 

IC50 (Rattus norvegicus [1]) | SMILES | other results
1.5 µM | CC(C)(C)/N=c1\c(O)c(O)\c1=N/Cc1ccc(F)cc1 | 
1.7 µM | CC(C)(C)/N=c1\c(O)c(O)\c1=N/Cc1ccc(Cl)cc1 | 
0.14 µM | CC(C)(C)/N=c1\c(O)c(O)\c1=N/Cc1ccc(C#N)cc1Cl | ED50 (Rattus norvegicus [2]): 3 mg/kg
4 µM | CC[C@@H](C)/N=c1\c(O)c(O)\c1=N/Cc1ccc(C#N)cc1 | 
2.6 µM | CC(C)(C)/N=c1\c(O)c(O)\c1=N/Cc1cccnc1 | 
1.6 µM | CCC(C)(C)/N=c1\c(O)c(O)\c1=N/Cc1ccc(F)c(F)c1 | 
> 30 µM | CC(C)(C)/N=c1\c(O)c(O)\c1=N/CCc1ccc(C#N)cc1 | 
0.87 µM | CCC(C)(C)/N=c1\c(O)c(O)\c1=N/Cc1ccc(F)c(Cl)c1 | 
3.4 µM | CC(C)(C)/N=c1\c(O)c(O)\c1=N/Cc1ccccc1 | 
0.27 µM | CCc1cc(Br)ccc1C/N=c1\c(O)c(O)\c1=N/C(C)(C)C | 
1.1 µM | CC(C)(C)/N=c1\c(O)c(O)\c1=N/Cc1c(Cl)cccc1Cl | 
11.5 µM | CC(C)(C)/N=c1\c(O)c(O)\c1=N/Cc1ccccn1 | 
6.1 µM | CCc1cc(C/N=c2\c(O)c(O)\c2=N/C(C)(C)C)ccc1C#N | 
> 30 µM | CCC(C)(C)/N=c1\c(O)c(O)\c1=N/Cc1ccc(C)c(C)c1 | 
0.27 µM | CC(C)(C)/N=c1\c(O)c(O)\c1=N/Cc1ccc(C#N)cc1 | ED50 (Rattus norvegicus [2]): 3 mg/kg; Change (Rattus norvegicus [4]): -52%
0.24 µM | CCc1cc(C#N)ccc1C/N=c1\c(O)c(O)\c1=N/C(C)(C)C | 
3.9 µM | CC(C)(C)/N=c1\c(O)c(O)\c1=N/Cc1cc(F)ccc1F | 
> 30 µM | C/N=c1\c(O)c(O)\c1=N/Cc1ccc(C#N)cc1 | 
2.2 µM | CC[C@H](C)/N=c1\c(O)c(O)\c1=N/Cc1ccc(C#N)cc1 | 
